In ChEMBL document CHEMBL4334484, “Polyketides and a Dihydroquinolone Alkaloid from a Marine-Derived Strain of the Fungus Metarhizium marquandii” (2019) one finds MIC and Activity data, which are given here for two compounds.

Test [1] relates to Staphylococcus aureus. Briefly: Antibacterial activity against Staphylococcus aureus ATCC 700699 by CLSI protocol based broth microdilution method. The test is classed as functional. Summed up: (§1)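 Serial 2-fold dilutions, DMSO diluted along with compounds; highest concentration tested 64 μg/mL. Moxifloxacin positive control for S. aureus, rifampicin for A. baumanii and P. aeruginosa.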

Test [2] relates to Mycobacterium tuberculosis. Briefly: Antibacterial activity against Mycobacterium tuberculosis by CLSI protocol based broth microdilution method. The test is classed as functional. Summed up:
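Broth microdilution per CLSI guidelines. Serial 2-fold dilutions up to a highest tested concentration of 64 μg/mL, with DMSO diluted along with the compounds. Rifampicin served as positive control.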

For the next test, the system named is Pseudomonas aeruginosa. As to the kind of experiment: Antibacterial activity against Pseudomonas aeruginosa 27853 by CLSI protocol based broth microdilution method. The test is classed as functional. The gist of the method: as §1
In test [3] the test system is Staphylococcus aureus. As to the kind of experiment: Antibacterial activity against Staphylococcus aureus ATCC 29213 by CLSI protocol based broth microdilution method. Format: functional. Summed up:
as §1

A further test relates to L5178Y. As to the kind of experiment: Cytotoxicity against mouse L5178Y cells assessed as cell growth inhibition at 10 ug/ml measured after 72 hrs by MTT assay. Format: functional, cell-based. Summed up: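 L5178Y mouse lymphoma cells, MTT read-out relative to untreated controls, compounds at 10 μg/mL. Negative control: medium with 0.1% ethylene glycol monomethyl ether/DMSO; kahalalide F positive control. Three independent experiments, each in triplicate.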

In another test the test system is Acinetobacter baumannii. As to the kind of experiment: Antibacterial activity against Acinetobacter baumannii BAA 1605 by CLSI protocol based broth microdilution method. Format: functional. Summed up: as §1

Activity calls are given as the source filed them. No cut-off for these calls is given here.

For `O=C1Nc2ccccc2[C@](O)(c2cccc(O)c2)[C@H]1O`, the MIC (with Staphylococcus aureus [1]; in test [2]; in the test with Pseudomonas aeruginosa; in the test on Staphylococcus aureus [3]; against Acinetobacter baumannii) was more than 100 µM throughout. Further, the result in the test on L5178Y was inactive.

On to `CC(=O)c1cc(C)c(O)c(CC2=C(O)C(CC(=O)O)OC2=O)c1O` (racemic), for which the minimum inhibitory concentration (MIC) (against Staphylococcus aureus [1]; in test [2]; in the test on Pseudomonas aeruginosa; in the test with Staphylococcus aureus [3]; against Acinetobacter baumannii) was more than 100 µM in each case. Besides, in the test with L5178Y, the result was inactive.
